The results in this text go back to ChEMBL document CHEMBL4725414, “Identification, Structure-Activity Relationship, and Biological Characterization of 2,3,4,5-Tetrahydro-1H-pyrido[4,3-b]indoles as a Novel Class of CFTR Potentiators” (J Med Chem, 2020).

Activity calls are given as the source filed them.

Assay [1] concerns the target T1, Cystic fibrosis transmembrane conductance regulator (Homo sapiens, UniProt P13569). Nature of the assay: Potentiation of human CFTR F508 deletion mutant expressed in rat FRT cells coexpressing HS-YFP assessed as increase in iodide influx pre-incubated for 15 to 30 mins in presence of forskolin by fluorescent method. It is filed as cell-based.
Target sequence in this assay (P13569 as listed by the source): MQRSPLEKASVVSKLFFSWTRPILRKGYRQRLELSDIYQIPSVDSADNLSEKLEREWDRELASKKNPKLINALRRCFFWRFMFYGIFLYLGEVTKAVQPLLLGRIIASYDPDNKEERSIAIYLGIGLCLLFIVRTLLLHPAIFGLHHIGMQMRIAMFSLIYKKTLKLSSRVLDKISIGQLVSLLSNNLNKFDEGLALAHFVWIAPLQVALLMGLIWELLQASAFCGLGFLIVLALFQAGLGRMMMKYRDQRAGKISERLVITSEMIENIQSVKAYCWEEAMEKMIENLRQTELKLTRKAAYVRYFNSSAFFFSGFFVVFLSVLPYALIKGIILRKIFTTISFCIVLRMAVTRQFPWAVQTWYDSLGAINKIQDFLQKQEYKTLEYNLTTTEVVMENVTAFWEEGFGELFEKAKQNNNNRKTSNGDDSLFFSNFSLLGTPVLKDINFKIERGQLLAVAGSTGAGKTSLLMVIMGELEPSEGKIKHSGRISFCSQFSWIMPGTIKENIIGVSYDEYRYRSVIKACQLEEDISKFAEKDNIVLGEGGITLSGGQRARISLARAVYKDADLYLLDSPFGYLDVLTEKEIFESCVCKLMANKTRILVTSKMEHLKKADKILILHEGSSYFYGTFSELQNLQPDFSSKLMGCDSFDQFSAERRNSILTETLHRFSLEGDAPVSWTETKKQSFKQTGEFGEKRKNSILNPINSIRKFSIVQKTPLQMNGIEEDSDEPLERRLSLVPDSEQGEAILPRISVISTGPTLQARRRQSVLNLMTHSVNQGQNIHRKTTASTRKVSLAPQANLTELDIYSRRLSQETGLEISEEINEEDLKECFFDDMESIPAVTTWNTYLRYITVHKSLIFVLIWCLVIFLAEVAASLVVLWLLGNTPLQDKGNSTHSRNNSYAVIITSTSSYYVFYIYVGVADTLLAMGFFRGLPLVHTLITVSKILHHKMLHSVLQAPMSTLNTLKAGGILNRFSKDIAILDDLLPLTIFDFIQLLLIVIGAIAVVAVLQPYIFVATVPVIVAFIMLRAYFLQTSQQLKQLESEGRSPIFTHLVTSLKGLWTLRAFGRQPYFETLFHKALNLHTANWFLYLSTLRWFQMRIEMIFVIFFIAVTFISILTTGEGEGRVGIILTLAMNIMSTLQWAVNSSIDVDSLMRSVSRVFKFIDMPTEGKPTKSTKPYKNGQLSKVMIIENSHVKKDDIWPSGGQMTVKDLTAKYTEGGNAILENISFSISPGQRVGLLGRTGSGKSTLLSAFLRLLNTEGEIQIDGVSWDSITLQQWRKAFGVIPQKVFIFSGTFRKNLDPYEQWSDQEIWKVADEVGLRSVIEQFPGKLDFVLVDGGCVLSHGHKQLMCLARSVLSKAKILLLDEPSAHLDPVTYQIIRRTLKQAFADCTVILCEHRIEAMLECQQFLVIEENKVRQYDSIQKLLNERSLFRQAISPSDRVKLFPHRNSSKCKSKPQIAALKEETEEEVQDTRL
Assay [2] concerns Cystic fibrosis transmembrane conductance regulator (Homo sapiens), P13569 [F508del]. Nature of the assay: Potentiation of human CFTR F508 deletion mutant expressed in rat FRT cells coexpressing HS-YFP assessed as increase in iodide influx pre-incubated for 15 to 30 mins in presence of forskolin by fluorescent method relative to forskolin alone. It is filed as cell-based. As to conditions: time min 15-30. The procedure, abridged:
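Primary HTS: F508del-CFTR/HS-YFP FRT cells, rescued 24 h at 32 °C, were treated acutely (15–30 min) with single compound at 5 μM plus forskolin 10 μM, screened in duplicate. The HS-YFP quenching rate from iodide influx was expressed relative to forskolin-alone wells. Forskolin plus VX-770 1 μM served as positive control. The average of two rounds was scored, with hit threshold >185%.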

Assay [3] relates to Cystic fibrosis transmembrane conductance regulator (Homo sapiens), P13569 [G551D]. Description: Potentiation of human CFTR G551D mutant expressed in rat FRT cells coexpressing HS-YFP assessed as increase in iodide influx at 20 uM pre-incubated for 15 to 30 mins in presence of forskolin by fluorescent method relative to forskolin alone. It is filed as cell-based. The conditions noted are these: time min 15-30. Put shortly:
(§1)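 HS-YFP iodide influx assay in FRT cells (F508del cells rescued 24 h at 32 °C; G551D cells not); 25 min with forskolin plus compound at fixed concentrations, then I⁻ injection (final 100 mM); quenching rate from linear fit of final 10 s of a 14 s reading; three concentrations tested on G551D cells; n = 9.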

Assay [4] deals with Cystic fibrosis transmembrane conductance regulator (Homo sapiens), P13569 [F508del]. Nature of the assay: Effect on processing/trafficking of CFTR F508 deletion mutant in primary HBE cells from F508del/F508del CF patient at 0.5 uM incubated for 24 hrs in presence of CFTR corrector ARN23765 by TEER/PD assay. It is filed as cell-based. Put shortly: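 Differentiated F508del/F508del primary bronchial epithelia grown at air–liquid interface 2–3 weeks; treated 24 h at 37 °C, 5% CO2 in culture medium with vehicle, corrector ARN23765 (10 nM) alone, or ARN23765 plus test compound (0.5 μM); TEER and PD measured, equivalent short-circuit current calculated; n = 9 (three experiments × three biological replicates).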

In assay [5] the target is T1, Cystic fibrosis transmembrane conductance regulator. Nature of the assay: Potentiation of CFTR in primary human bronchial epithelial cells assessed as stimulation of CFTR-mediated chloride current at 100 uM in presence of CPT-cAMP by short-circuit current method. As to conditions: dose 1.0 µM, in the assay text read “at 1 uM” for “at 100 uM”. The procedure, abridged: (§2)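 Non-CF primary HBE cells on porous inserts, differentiated at air–liquid interface 2–3 weeks; Ussing chamber short-circuit current. Amiloride added to block ENaC; cells stimulated with submaximal CPT-cAMP, then increasing potentiator concentrations or potentiator then CPT-cAMP 5 μM and 100 μM; total CFTR current defined by CFTR inhibitor-172; n = 9 (three experiments × three replicates).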
Target sequence in this assay (P13569 whole entry, looked up): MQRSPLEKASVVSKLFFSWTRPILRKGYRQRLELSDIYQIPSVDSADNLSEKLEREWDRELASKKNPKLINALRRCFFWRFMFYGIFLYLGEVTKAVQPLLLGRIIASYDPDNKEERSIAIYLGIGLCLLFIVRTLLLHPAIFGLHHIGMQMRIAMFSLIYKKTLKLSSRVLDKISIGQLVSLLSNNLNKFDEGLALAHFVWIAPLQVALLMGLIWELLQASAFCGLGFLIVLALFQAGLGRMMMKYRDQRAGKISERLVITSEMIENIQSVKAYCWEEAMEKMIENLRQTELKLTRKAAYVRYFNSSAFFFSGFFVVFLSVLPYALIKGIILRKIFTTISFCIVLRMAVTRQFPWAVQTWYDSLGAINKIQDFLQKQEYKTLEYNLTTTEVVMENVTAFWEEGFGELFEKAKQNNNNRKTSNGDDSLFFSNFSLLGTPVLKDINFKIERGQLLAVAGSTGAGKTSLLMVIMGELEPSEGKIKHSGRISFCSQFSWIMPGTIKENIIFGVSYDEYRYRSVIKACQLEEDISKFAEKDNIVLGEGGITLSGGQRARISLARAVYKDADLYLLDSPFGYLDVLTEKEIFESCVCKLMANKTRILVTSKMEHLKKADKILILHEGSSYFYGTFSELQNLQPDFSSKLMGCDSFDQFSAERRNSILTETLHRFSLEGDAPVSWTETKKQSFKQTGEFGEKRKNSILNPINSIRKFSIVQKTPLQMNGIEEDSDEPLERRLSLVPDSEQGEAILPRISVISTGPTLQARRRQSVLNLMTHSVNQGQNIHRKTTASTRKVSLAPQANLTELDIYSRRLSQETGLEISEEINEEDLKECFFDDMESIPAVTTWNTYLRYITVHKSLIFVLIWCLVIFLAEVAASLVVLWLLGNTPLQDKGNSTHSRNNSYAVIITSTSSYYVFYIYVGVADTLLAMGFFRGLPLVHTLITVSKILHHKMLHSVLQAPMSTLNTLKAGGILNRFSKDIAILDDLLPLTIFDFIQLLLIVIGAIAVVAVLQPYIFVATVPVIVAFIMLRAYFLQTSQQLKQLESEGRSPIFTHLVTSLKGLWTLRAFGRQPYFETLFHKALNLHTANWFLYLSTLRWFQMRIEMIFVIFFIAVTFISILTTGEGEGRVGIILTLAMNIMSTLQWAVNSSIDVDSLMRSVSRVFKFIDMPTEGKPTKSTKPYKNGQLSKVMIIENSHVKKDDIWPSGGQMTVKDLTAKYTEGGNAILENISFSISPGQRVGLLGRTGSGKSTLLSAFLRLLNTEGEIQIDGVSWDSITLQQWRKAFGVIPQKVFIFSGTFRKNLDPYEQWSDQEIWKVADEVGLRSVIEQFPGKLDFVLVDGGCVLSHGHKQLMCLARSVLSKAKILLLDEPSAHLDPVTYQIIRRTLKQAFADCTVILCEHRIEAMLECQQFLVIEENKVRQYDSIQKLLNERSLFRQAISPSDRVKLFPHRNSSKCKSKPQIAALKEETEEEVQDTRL

For assay [6], the system named is Cystic fibrosis transmembrane conductance regulator (Homo sapiens), P13569 [F508del]. Description: Potentiation of human CFTR F508 deletion mutant expressed in CFBE41o cells coexpressing HS-YFP assessed as increase in CFTR-dependent iodide influx at 0.256 to 10 uM pre-incubated for 15 to 30 mins in presence of forskolin by fluorescent method relative to forskolin alone. The conditions noted are these: filed as activator, dose microM 0.256-10, time min 15-30.

For assay [7] the test system is unchanged. Nature of the assay: Potentiation of human CFTR F508 deletion mutant expressed in rat FRT cells coexpressing HS-YFP assessed as increase in iodide influx at […] to 10 uM pre-incubated for 15 to 30 mins in presence of forskolin by fluorescent method relative to forskolin alone. The conditions noted are these: filed as activator, dose microM 0.256-10, time min 15-30. It is filed as cell-based. The procedure, abridged:
(§3)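 Cells plated 50,000/well, assayed next day; F508del FRT cells first held 24 h at 32 °C to rescue trafficking. Washed in PBS, incubated 25 min with forskolin (20 μM) plus compound, then I⁻ solution injected (final 100 mM). YFP fluorescence (ex 500, em 535 nm) read for 14 s; initial slope from linear fit of final 10 s; dose–response, n = 9.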

Assay [8] has the same test system. Description: Potentiation of human CFTR F508 deletion mutant expressed in rat FRT cells coexpressing HS-YFP assessed as increase in iodide influx at 5 uM pre-incubated for 15 to 30 mins in presence of forskolin by fluorescent method relative to forskolin alone. As to conditions: filed as activator, time min 15-30. It is filed as cell-based. The procedure, abridged: as §3

Assay [9] deals with Cystic fibrosis transmembrane conductance regulator (Homo sapiens), P13569 [G551D]. Description: Potentiation of human CFTR G551D mutant expressed in rat FRT cells coexpressing HS-YFP assessed as increase in iodide influx at 1.56 to 50 uM pre-incubated for 15 to 30 mins in presence of forskolin by fluorescent method relative to forskolin alone. The conditions noted are these: filed as activator, dose microM 1.56-50, time min 15-30. It is filed as cell-based. Put shortly:
as §3

The test system is the same in assay [10]. Description: Potentiation of human CFTR G551D mutant expressed in rat FRT cells coexpressing HS-YFP assessed as increase in iodide influx at 5 uM pre-incubated for 15 to 30 mins in presence of forskolin by fluorescent method relative to forskolin alone. It is filed as cell-based. As to conditions: filed as activator, time min 15-30. Put shortly: as §1

The test system of assay [11] is Cystic fibrosis transmembrane conductance regulator (Homo sapiens), P13569 [F508del]. Description: Potentiation of human CFTR F508 deletion mutant expressed in rat FRT cells coexpressing HS-YFP assessed as increase in iodide influx at 1 uM pre-incubated for 15 to 30 mins in presence of forskolin by fluorescent method relative to forskolin alone. It is filed as cell-based. As to conditions: filed as activator, time min 15-30. The procedure, abridged: as §1

Assay [12] concerns the target T1, Cystic fibrosis transmembrane conductance regulator. Nature of the assay: Potentiation of CFTR in primary human bronchial epithelial cells assessed as stimulation of CFTR-mediated chloride current at 0.5 to 5 uM in presence of CPT-cAMP and CFTR inhibitor-172 by short-circuit current method. As to conditions: dose microM 0.5-5. Put shortly: as §2
Target sequence in this assay (P13569 whole entry, looked up): as above
The target is the same in assay [13]. Description: Potentiation of CFTR in primary human bronchial epithelial cells assessed as stimulation of CFTR-mediated chloride current at 30 to […] uM in presence of CPT-cAMP by short-circuit current method. The conditions noted are these: filed as activator, dose microM 30-50. The procedure, abridged: as §2
Target sequence in this assay (P13569 whole entry, looked up): as above

Sequence of Cystic fibrosis transmembrane conductance regulator (Homo sapiens), P13569 [G551D] (P13569 whole entry G551D): as the sequence (P13569 whole entry, looked up) above, with G551D counted along it
Sequence of Cystic fibrosis transmembrane conductance regulator (Homo sapiens), P13569 [F508del] (P13569 as listed by the source): as the sequence (P13569 as listed by the source) above

In the case of `Cc1ccc(F)c2[nH]c3c(c12)[C@H]1CC[C@@H](C3)N1C(=O)c1cc(C(F)(F)F)[nH]n1`, in [1], the EC50 entry is reported as “Not Active”. Also, the Emax result in assay [2] was “inactive”.

Regarding `Cc1ccc(F)c2[nH]c3c(c12)CN(C(=O)c1cc(C(F)(F)F)[nH]n1)CC3`, the result in [3] (filed as activator) was Active.

As for `Cc1ccc(F)c2[nH]c3c(c12)CN(C(=O)c1cc(C(F)(F)F)[nH]n1)[C@H](C)C3`, the result in assay [4] was inactive. Besides, the fold change (FC) in assay [5] was > 2. In addition, the result in assay [3] (filed as activator) was Active.

Turning to `COc1cc(F)c2[nH]c3c(c2c1)CN(C(=O)c1cc(C(F)(F)F)[nH]n1)CC3`, in assay [3] (filed as activator), the outcome was Active.

As to `CN(C)c1ccc2cc(C(=O)N3CCc4[nH]c5ccccc5c4C3)[nH]c2c1`, the Activity entry in assay [6] is “Dose-dependent effect”. Besides, the result in assay [7], in [8] and in [9] was Active.

In the case of `O=C(c1cc(C(F)(F)F)[nH]n1)N1CCc2[nH]c3c(F)cccc3c2C1`, in [3] (filed as activator), the result was Active.

For `O=C(c1cnn(-c2ccccc2)c1)N1CCc2[nH]c3ccccc3c2C1`, in assay [6], the Activity entry was “Dose-dependent effect”. Further, the outcome in assay [7], in assay [8] and in assay [9] was Active.

On to `CC(C)(C)c1cc(C(C)(C)C)c(NC(=O)c2c[nH]c3ccccc3c2=O)cc1O`, for which the result in [10], in assay [3] (filed as activator) and in assay [11] was Active.

With `COc1ccc2[nH]c3c(c2c1)CN(C(=O)c1cc(C(F)(F)F)[nH]n1)CC3`, the Activity result in assay [6] was “Dose-dependent effect”. For the same compound, the outcome in assay [12] and in [3] was inactive. The result in assay [7], in assay [8], in assay [9] and in assay [13] was Active.
